For 17 compounds, Ki and Activity results are on record in ChEMBL document CHEMBL1143048, “Inhibition of monoamine oxidase B by selected benzimidazole and caffeine analogues” (Bioorg Med Chem, 2007).

Active and inactive are the calls of the source. The rule behind the calls is not given here.

Molecular target in one test: not listed separately
Put plainly: Inhibition baboon liver mitochondrial MAOB. Details: species or system Papio hamadryas. The procedure, abridged:
(§1)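 Mitochondrial fraction from baboon liver was used as the enzyme source, without MAO-A inactivation. Incubations were run in 100 mM sodium phosphate, pH 7.4, with 0.15 mg protein/mL, MMTP at four levels (30–120 μM), three inhibitor levels, and 4% DMSO final, for 15 min at 37 °C. Reactions were stopped with perchloric acid. MMDP⁺ was read at 420 nm, and Lineweaver-Burk plots were constructed.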
Usually Ki stands for the equilibrium dissociation constant of an inhibitor or competing ligand from its target. In turn, `Cn1c(=O)c2c(nc(/C=C/c3cccs3)n2C)n(C)c1=O` showed a Ki of 1.58 µM. The same measure, in the same setting: then `Cn1c(/C=C/c2ccc(C(F)(F)F)cc2)nc2ccccc21`, with 0.43 µM. The same measure, in the same setting: then `Cc1ccc(/C=C/c2nc3ccccc3n2C)cc1`, with 3.26 µM.

With `Cc1nc2ccccc2[nH]1`, the affinity, expressed as Ki, was 1220 µM. For the compound `Cn1c(=O)c2c(nc(/C=C/c3cccc(Br)c3)n2C)n(C)c1=O`, the Ki was 0.086 µM. This Ki lies about 14000-fold lower than the previous one. The compound `Cn1cnc2ccccc21` yielded a Ki of 2080 µM.

The compound `COc1ccc(/C=C/c2nc3ccccc3n2C)cc1` showed a Ki of 5.82 µM. Regarding `Cn1c(/C=C/c2ccc(Cl)cc2)nc2ccccc21`, the affinity corresponds to a Ki of 2.83 µM. The compound `Cn1c(=O)c2c(nc(/C=C/c3ccco3)n2C)n(C)c1=O` displayed a Ki of 39.7 µM. In turn, `Cn1c(=O)c2c(nc3c4ccccc4ncn32)n(C)c1=O` came in with an inhibition constant Ki of 39.9 µM.

As for `Cn1c(/C=C/c2ccc(F)cc2)nc2ccccc21`, the inhibition constant (Ki) was determined as 15 µM.

As to `Cn1c(=O)c2c(nc(/C=C/c3ccc(Cl)c(Cl)c3)n2C)n(C)c1=O`, the Ki stood at 0.036 µM. On the same count and under the same terms, then `Cn1c(/C=C/c2ccccc2)nc2ccccc21`, with 18.7 µM; and `Cn1c(/C=C/c2ccc(Br)cc2)nc2ccccc21`, with 2.54 µM. The compound `Cn1c(=O)c2c(nc(/C=C/c3cc(C(F)(F)F)cc(C(F)(F)F)c3)n2C)n(C)c1=O` registered a Ki of 0.239 µM. Turning to `Cn1c(=O)c2c(nc(/C=C/c3ccsc3)n2C)n(C)c1=O`, the Ki was determined as 11.3 µM. Against the preceding compound, the Ki is about 47-fold higher.

For another test, the species on record is Papio hamadryas. In words: Inhibition baboon liver mitochondrial MAOB upto 50 uM. In short, it runs like this:
as §1
As to `CCn1c(=O)c2c(nc3c4ccccc4ncn32)n(CC)c1=O`, the result was inactive.
